Assay results reported in ChEMBL document CHEMBL2311390, “Synthesis and preliminary evaluation of pharmacological properties of some piperazine derivatives of xanthone” (Bioorg Med Chem, 2013).

Tests used:
[1] = target: T1, Adrenergic receptor alpha-2 (Rattus norvegicus, UniProt P22086+P19328+P22909); assay: Displacement of [3H]clonidine from alpha2-adrenergic receptor in rat cerebral cortex by liquid scintillation counting; type: tissue-based
T1 sequence (P22086 whole entry): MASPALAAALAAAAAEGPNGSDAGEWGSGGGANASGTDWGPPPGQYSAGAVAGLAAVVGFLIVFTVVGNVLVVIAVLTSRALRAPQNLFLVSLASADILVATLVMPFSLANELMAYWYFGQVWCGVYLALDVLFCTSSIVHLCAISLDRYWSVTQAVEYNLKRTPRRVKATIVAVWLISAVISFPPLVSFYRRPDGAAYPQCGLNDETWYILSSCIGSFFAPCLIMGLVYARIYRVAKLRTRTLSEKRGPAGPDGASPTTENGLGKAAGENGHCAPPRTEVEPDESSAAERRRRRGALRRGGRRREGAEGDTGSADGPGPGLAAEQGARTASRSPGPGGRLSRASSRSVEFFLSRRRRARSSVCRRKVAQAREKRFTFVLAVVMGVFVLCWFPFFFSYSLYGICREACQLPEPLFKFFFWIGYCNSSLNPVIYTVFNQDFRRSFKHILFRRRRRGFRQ
T1 sequence (P19328 whole entry): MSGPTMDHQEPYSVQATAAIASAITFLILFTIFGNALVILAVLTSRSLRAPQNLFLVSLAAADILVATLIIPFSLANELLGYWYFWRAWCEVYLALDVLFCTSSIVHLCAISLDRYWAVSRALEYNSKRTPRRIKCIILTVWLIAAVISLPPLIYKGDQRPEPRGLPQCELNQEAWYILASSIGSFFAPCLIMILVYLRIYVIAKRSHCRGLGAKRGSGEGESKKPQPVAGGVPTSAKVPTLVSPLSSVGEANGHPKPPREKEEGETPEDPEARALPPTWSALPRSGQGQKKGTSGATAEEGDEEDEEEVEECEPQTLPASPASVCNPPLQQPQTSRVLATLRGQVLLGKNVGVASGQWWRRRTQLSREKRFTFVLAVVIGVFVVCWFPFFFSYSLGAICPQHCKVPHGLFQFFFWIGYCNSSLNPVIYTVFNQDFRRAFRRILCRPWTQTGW
T1 sequence (P22909 whole entry): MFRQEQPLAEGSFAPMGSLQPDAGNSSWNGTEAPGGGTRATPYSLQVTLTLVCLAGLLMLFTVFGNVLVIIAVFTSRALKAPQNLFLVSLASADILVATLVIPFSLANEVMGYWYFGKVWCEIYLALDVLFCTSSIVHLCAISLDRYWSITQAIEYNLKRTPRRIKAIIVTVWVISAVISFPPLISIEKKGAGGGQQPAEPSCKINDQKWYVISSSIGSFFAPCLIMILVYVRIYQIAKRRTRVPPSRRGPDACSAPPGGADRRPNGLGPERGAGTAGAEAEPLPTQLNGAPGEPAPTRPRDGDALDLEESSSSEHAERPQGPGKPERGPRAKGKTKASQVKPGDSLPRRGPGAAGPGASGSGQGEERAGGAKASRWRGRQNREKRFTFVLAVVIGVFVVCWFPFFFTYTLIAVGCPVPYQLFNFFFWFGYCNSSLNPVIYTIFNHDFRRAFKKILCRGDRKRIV
How it was run: (§1)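 Rat cerebral cortex was homogenised in ice-cold 50 mM Tris-HCl pH 7.6 and spun at 20,000 g for 20 min at 0–4 °C, then washed once. Radioligands: [3H]prazosin 0.2 nM for α1, [3H]clonidine 2 nM for α2, [3H]CGP-12177 0.2 nM for β1. Test compounds were run at 7–8 concentrations from 10^-11 to 10^-4 M. Nonspecific binding was defined with phentolamine (α1), clonidine (α2) or propranolol (β1). Counting was by liquid scintillation, in duplicate. Ki was derived by Cheng–Prusoff from 2–3 experiments.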

[2] = target: T2, Adrenergic receptor alpha-1 (Rattus norvegicus, UniProt P15823+P23944+P43140); assay: Displacement of [3H]-prazosin from alpha1-adrenergic receptor in rat cerebral cortex by liquid scintillation counting; type: tissue-based; how it was run: as §1
T2 sequence (P15823 whole entry): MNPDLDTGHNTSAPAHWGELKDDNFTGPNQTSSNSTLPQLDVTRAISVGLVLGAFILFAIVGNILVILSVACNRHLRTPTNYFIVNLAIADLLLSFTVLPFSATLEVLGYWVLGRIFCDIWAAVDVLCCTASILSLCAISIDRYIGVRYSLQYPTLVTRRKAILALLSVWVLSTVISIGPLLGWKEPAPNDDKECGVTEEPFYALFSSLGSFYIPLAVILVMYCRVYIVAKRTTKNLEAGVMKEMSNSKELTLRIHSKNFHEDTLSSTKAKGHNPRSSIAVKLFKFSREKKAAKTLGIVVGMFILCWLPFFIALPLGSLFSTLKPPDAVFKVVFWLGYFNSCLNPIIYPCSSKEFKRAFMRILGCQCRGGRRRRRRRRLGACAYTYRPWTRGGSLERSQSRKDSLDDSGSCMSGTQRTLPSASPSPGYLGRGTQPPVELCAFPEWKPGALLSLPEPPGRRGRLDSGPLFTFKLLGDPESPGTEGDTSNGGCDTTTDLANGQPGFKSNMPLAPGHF
T2 sequence (P23944 whole entry): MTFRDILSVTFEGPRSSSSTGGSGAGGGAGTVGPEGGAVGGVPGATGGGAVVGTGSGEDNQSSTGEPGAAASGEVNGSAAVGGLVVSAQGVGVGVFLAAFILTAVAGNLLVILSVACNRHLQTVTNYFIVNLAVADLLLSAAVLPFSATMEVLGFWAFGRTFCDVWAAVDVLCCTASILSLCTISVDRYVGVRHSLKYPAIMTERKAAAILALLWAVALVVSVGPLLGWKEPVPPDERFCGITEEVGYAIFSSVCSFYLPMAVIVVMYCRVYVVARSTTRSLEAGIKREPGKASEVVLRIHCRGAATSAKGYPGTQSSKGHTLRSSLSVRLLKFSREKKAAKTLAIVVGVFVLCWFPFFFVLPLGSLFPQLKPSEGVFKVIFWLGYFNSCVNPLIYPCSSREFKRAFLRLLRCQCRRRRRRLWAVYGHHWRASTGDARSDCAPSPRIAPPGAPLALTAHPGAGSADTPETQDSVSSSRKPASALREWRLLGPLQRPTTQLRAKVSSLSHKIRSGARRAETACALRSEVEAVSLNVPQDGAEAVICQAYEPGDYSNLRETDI
T2 sequence (P43140 whole entry): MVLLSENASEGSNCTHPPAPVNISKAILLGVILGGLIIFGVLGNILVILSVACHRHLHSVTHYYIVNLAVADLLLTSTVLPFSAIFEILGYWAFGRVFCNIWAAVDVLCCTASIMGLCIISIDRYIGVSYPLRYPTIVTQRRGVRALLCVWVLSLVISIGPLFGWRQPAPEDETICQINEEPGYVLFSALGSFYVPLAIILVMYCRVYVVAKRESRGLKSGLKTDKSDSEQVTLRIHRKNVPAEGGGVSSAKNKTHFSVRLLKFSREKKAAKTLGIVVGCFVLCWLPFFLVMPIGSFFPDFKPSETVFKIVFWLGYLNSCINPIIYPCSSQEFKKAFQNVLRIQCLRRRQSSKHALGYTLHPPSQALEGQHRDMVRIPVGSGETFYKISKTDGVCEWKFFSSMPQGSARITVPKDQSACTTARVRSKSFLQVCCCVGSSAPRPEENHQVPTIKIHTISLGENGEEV

Compound	Ki [1] [µM]	Ki [2] [µM]
COc1ccccc1N1CCN(CCCOc2cccc3c(=O)c4ccccc4oc23)CC1.Cl	0.695	0.004
Cl.Cl.O=c1c2ccccc2oc2c(OCC(O)CN3CCN(C/C=C/c4ccccc4)CC3)cccc12 (racemic)	0.634	0.677
Cl.Cl.Cl.O=c1c2ccc(Cl)cc2oc2c(OCC(O)CN3CCN(C/C=C/c4ccccc4)CC3)cccc12 (racemic)	3.4	1.1
COc1ccccc1N1CCN(CC(COc2cccc3c(=O)c4ccccc4oc23)OC(C)=O)CC1.Cl (racemic)	2.1	0.05

Now from value to compound:

Ki [1] [µM]	Ki [2] [µM]	Compound
7.7	0.614	Cl.Cl.Cl.O=c1c2ccc(Cl)cc2oc2c(OCC(O)CN3CCN(Cc4ccccc4)CC3)cccc12 (racemic)
4.26	0.018	COc1ccccc1N1CCN(CC(O)COc2cccc3c(=O)c4ccccc4oc23)CC1.Cl (racemic)
0.45	0.506	Cl.Cl.Cl.O=c1c2ccc(Cl)cc2oc2c(OCC(O)CN3CCN(CCOc4ccccc4)CC3)cccc12 (racemic)
